Test results published in ChEMBL document CHEMBL4513216, “Probing the Open Global Health Chemical Diversity Library for Multistage-Active Starting Points for Next-Generation Antimalarials” (ACS Infect Dis, 2020).

Experiment: Toxicity liver stage against HepG2, at 10uM
Type: cell-based
Parameters: test concentration 10 uM, cell line HepG2-A16-CD81EGFP
Settings: human, HepG2-A16-CD81EGFP cells; read-out: INHIBITION
Summary of the method: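 Uninfected HepG2-A16-CD81EGFP cells, 3 × 10^3 per well, 1536-well, plated on prespotted compound at 10 μM final, parasite-free screening media added to match infected plates; puromycin 10 μM positive, DMSO 0.5% negative; run in parallel with 48 h PbLuc assay at 37 °C, 5% CO2; viability by CellTiter-Glo luminescence, normalized to controls.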

Compound	cytotoxicity at 10 µM
O=C1CCC2(CCCN(c3ncnc4[nH]cnc34)C2)CN1CCCO (stereo unspecified)	-2.09%
Cc1cccc(NC(=O)NCC2(N3CCOCC3)CCSC2)c1 (stereo unspecified)	5.02%
COCC(=O)N1CCCC(C(=O)NCc2cc(CC(C)C)on2)C1 (stereo unspecified)	10.6%
CC(C)C(=O)NC1COC2(CCN(C(=O)c3ccc[nH]3)CC2)C1 (stereo unspecified)	6.15%
O=C(c1cc(COc2ccc3c(c2)OCO3)[nH]n1)N1CCCC1	-0.526%
CCNC(=O)NC1CN(Cc2ccccc2N(C)C)C[C@@H]1OC (stereo partly specified)	-8.11%
CO[C@@H](C(=O)NC1CCOCC1)c1ccccc1	-2.43%
O=C1NCCN1C1CCN(Cc2nc(-c3ccsc3)no2)CC1	44.8%
CC(C)c1cc(-c2nn3c(C(C)C)nnc3s2)[nH]n1	0.999%
O=C(Nc1ccccc1OC1CCOC1)c1[nH]nc2c1CCCC2 (stereo unspecified)	0.271%
CCn1ccnc1CN1CCCC1c1c(C)nn(C)c1OC (stereo unspecified)	-0.386%
O=C(CCn1ccc2ncccc2c1=O)N1CCCC1	-1.93%
Cc1nn(C2CCS(=O)(=O)C2)c(O)c1CCc1ccccc1 (stereo unspecified)	-50.2%
Cc1noc(Cl)c1CC(=O)NCCOc1ccc(F)cc1F	-2.64%
Cc1ccc(CNC(=O)Cn2ncc3c2c(C)nn3C)cc1	22.2%
CCc1nc(CN(CCc2ccccc2)C2CCN(C)CC2)no1	-0.355%
CCN(CC)CCNc1c(-c2ccccc2)c(=O)c1=O	-0.686%
CC(C)CS(=O)(=O)N1C[C@@H]2C[C@H](C(=O)NCc3ccccc3)[C@H](C1)O2	8.24%
CC(C)=CCC/C(C)=C/CN1CCN(C)C2(CCNC(=O)CC2)C1 (stereo unspecified)	-54.1%
CCC(NC1CCN(S(C)(=O)=O)CC1)c1cccs1 (stereo unspecified)	0.125%
c1cncc(CN2CCC(c3n[nH]c(C4CC4)n3)CC2)c1	4.99%
Cc1csc(CN(C)CCCOc2cccc(C#N)c2)n1	-7.03%
CSc1nnc(CNC(=O)Nc2ccccc2Br)n1C	1.31%

Compound	cytotoxicity at 10 µM
CCN(CC)S(=O)(=O)N1CCCC1c1cccc(Nc2ncc(C)s2)n1 (stereo unspecified)	-39.3%
CN1CCC(Cc2cc(Nc3ccccn3)ncn2)CC1	-23.4%
CC(C(=O)Nc1ccc(N2CCOCC2)nc1)n1cncn1 (stereo unspecified)	-33.9%
O[C@@H]1Cc2ccccc2[C@@H]1Nc1ncccc1F	13.3%
CCc1n[nH]c(=O)c(C(=O)N2CCSCC2)c1CC	19.5%
COc1ccc(CNc2cccnc2-n2cccn2)cc1OC	7.25%
CC(O)c1cccc(OCc2ccon2)c1 (stereo unspecified)	-5.28%
CC(Cc1cn(CCc2nc(N)cc(O)n2)nn1)c1ccccc1 (stereo unspecified)	-5.58%
CN(C)CCN(C)C(=O)c1cn(CC2CCCCC2)nn1	-3.61%
COCC(=O)N1C[C@@H]2CCCO[C@@H]2[C@H](N(C)Cc2ccco2)C1	-0.704%
Cc1cccc(-c2nc(C)nn2CC(=O)NCC(C)C)c1	-27.9%
CCOc1ccc(SCCS(=O)(=O)CC)cc1	-2.91%
COc1ccc(CN(C)CC2(O)CCN(C(=O)c3cccn3C)C2)cc1 (stereo unspecified)	5.4%
CC(C)Cc1cc(NC(=O)N2CCC(Oc3cccnc3)C2)n(C)n1 (stereo unspecified)	-4.71%
CCS(=O)(=O)CC(=O)Nc1ccccc1N1CCc2ccccc21	9.26%
O=C(CN1CCC(c2cccc(F)c2)C1)NCC(F)(F)F (stereo unspecified)	-10.4%
CCn1ccnc1CN1CCCN(C(=O)c2sccc2C#N)CC1	-8.08%
CN1CCc2[nH]nc(C(=O)N3CCCC4(CN(C)C(=O)O4)C3)c2C1 (stereo unspecified)	-53.6%
O=C(NCCc1nc2ccccc2s1)c1coc(CN2CCOCC2)c1	-5.69%
c1cnn(C[C@@H]2C[C@@H]3CN(CC4CC4)CC[C@@H]3N2c2nccs2)c1	9.1%
COc1ccc(-c2noc([C@@H]3C[C@@H](O)CN3C3CCOCC3)n2)cc1	-1.7%
Cn1cc(C2(C)CN(C(=O)Nc3ccccc3F)CCO2)cn1 (stereo unspecified)	-5.23%
O=C(c1ccoc1)N1CCC2(CCC(=O)N2Cc2ccncc2)CC1	-1%

Compound	cytotoxicity at 10 µM
CN(c1ccc(C(N)=O)nn1)C1CCC1	9%
COCC(=O)N1Cc2cn(C)nc2C(COc2cccnc2)C1 (stereo unspecified)	-11%
Cc1cnc(N)c(C(=O)C2CCN(C(=O)C3CCC3)CC2)c1	-23.1%
CC(C)NC(=O)N1CCN2C(=O)OC[C@H]2C1	4.62%
CCNC(=O)c1ccc2c(c1)nc1n2CCN(Cc2ccco2)C1	-5.64%
Cc1cccc(C(C(=O)NCCCc2ccncc2)N(C)C)c1 (stereo unspecified)	-8.38%
c1cnc(N2CCO[C@H]3[C@H](OCC4CC4)CC[C@@H]32)nc1	5.88%
Cc1ccc(C(=O)N(C)Cc2nccn2CC(F)(F)F)cn1	2.52%
O=C(CSc1ccc(Br)cc1)NS(=O)(=O)c1ccc2c(c1)OCCO2	-5.51%
CN(Cc1ccco1)C(=O)Nc1cccnc1N1CCCC1	-5.3%
O=C(c1csc(-c2ccc(C(F)(F)F)cc2)n1)N1CCCNCC1	6.24%
O=C(NCCSC1CCCC1)c1cc(Cl)ccn1	-15.5%
CCc1nc2n(n1)CC(Nc1cc(C)nc3ncnn13)CC2 (stereo unspecified)	-9.91%
CCn1cc(NC(=O)Nc2ccc3c(c2)OCCO3)cn1	-1.04%
Cc1[nH]nc2ncc(C(=O)N3CCN(CC(C)O)CC3)cc12 (stereo unspecified)	-1.73%
Cn1c(CCNC(=O)Nc2cn[nH]c2)nc2ccc(F)cc21	-6.97%
Cc1c(C(=O)OCC2CC(=O)N(c3ccccc3)C2)cnn1C(C)C (stereo unspecified)	-3.52%
Cc1cc(CNC(=O)NCCOc2ccc(F)c(F)c2)on1	16.3%
O=C1COC2(CCN(c3ncccn3)CC2)CN1c1ccsc1	-0.31%
CCC(Oc1ccccc1)c1nn2c(CN(CC)CC)nnc2s1 (stereo unspecified)	4.91%
Cc1cnc(CN2CCCC2c2noc(C3CC3)n2)cn1 (stereo unspecified)	-13.5%
COc1cc2c(nn1)CCN(Cc1ncc(C(C)(C)C)o1)C2	-6.44%
CC(C)CNC(=O)Nc1cccc(CN2CCOC2=O)c1	-1.1%

Compound	cytotoxicity at 10 µM
CCN(CC)c1nc2sc(C(=O)N3CCNC(=O)C3)cc2s1	-4.29%
CC(C)(O)CCc1cccc(C(=O)N2CCC[C@H]2C(N)=O)c1	10.4%
CC(C)CCOCCNC(=O)Nc1cc(C(F)(F)F)c[nH]c1=O	-1.72%
Cc1cc(N(C)C)nc(N2CCn3c(nnc3C(C)C)C2)n1	19%
O=C(NCc1ccc(-n2cncn2)nc1)N(CC1CCOC1)C1CC1 (stereo unspecified)	1.74%
CC(C)n1ncc2cc(NC(=O)N3CCSCC3)cnc21	-5.07%
COc1cc(-c2n[nH]c(CC#N)n2)cc(OC)c1OC	-175%
c1ccc(COCC2CNCc3nccn3C2)nc1 (stereo unspecified)	14.4%
CCN(CC)C(C(=O)Nc1ccc2c(c1)CCC(=O)N2)c1ccccc1 (stereo unspecified)	7.18%
O=C(N[C@H]1CCCC[C@@H]1O)c1ccc(-c2nc3ccccc3[nH]2)cc1	-1.43%
CC(=O)Nc1ccc(C(=O)N2CCOc3nc(C)ccc32)cc1	2.81%
CN(C)C(=O)CN1C[C@H]2CC[C@@H](C1)N(C(=O)CCn1cncn1)C2	-9.96%
N#Cc1cccc(Cl)c1NCCCc1nc(=O)[nH][nH]1	24.2%
O=C(O)[C@@]12CN(c3cnccn3)C[C@@H]1CN(C1CCOCC1)C2	1.92%
Cc1cnn(CC2CCCCN2Cc2c(C)noc2C)c1 (stereo unspecified)	-11.2%
CCn1c(CN(C)C(=O)c2ccc(O)nc2)nc2ccccc21	10.2%
CC(C)c1nnc(NC(=O)N(C)Cc2ccncc2)s1	5.28%
CCCC1(C(=O)O)CCCN(C(=O)c2cc(Cl)ccc2F)C1 (stereo unspecified)	0.515%
Cn1ccc(C(=O)NCC2(O)CCN(c3cnccn3)C2)n1 (stereo unspecified)	3.45%
O=C(C1CC1)N(Cc1ccc2cc[nH]c2c1)C1CC1	-2.98%
Cc1cc(C)n(C2CCN(c3ncnc4c3CCC4)C2)n1 (stereo unspecified)	23.6%
CNS(=O)(=O)c1cc(C(=O)N(C)Cc2sccc2C)c(C)o1	-8.43%
O=S(=O)(c1cccs1)N1CC[C@H](O)[C@@H]1Cc1ccncc1	3.19%

Compound	cytotoxicity at 10 µM
COCc1csc(NC(=O)NCc2ccccn2)n1	11.3%
CC(Cn1cc(Br)cn1)C(=O)Nc1ccc(Cl)cn1 (stereo unspecified)	34%
Cc1cc(C)cc(CN2C[C@H]3COC[C@H](N4CCN(C)CC4)[C@H]3C2)c1	-93.7%
COc1cccc(COCC(O)CN(C)c2ccc(C)cc2C)c1 (stereo unspecified)	9.66%
CC(NCc1ccc(-c2ccc(Cl)cc2)o1)c1nnc2n1CCC2 (stereo unspecified)	-2.04%
O=C(C1CCOCC1)N1CCO[C@H]2[C@@H](OCC3CC3)CC[C@@H]21	-6.22%
CCc1nnc2n1CCN(Cc1cc(Cl)c3c(c1)OCCO3)C2	-8.95%
CCC(N)C(=O)N1CCC(OCc2ccc(Cl)c(Cl)c2)CC1 (stereo unspecified)	-12%
COc1cccc2c1N(Cc1noc(C(C)(C)C)n1)CCC2	10.9%
Cc1n[nH]c(C)c1CN(C)C(C(=O)O)c1ccc2c(c1)OCO2 (stereo unspecified)	6.86%
CCN1C(=O)CCCC12CCCN(C(=O)c1cnccn1)C2 (stereo unspecified)	2.63%
CCS(=O)(=O)N1CCO[C@H]2[C@H](OCC3CCCC3)CC[C@@H]21	-9.6%
CC(C)C(=O)NC1CCCc2nc(N3CCOCC3)ncc21 (stereo unspecified)	10.2%
CSc1nc2ccsc2c(=O)n1CC(=O)N(C)c1ccccc1	-5.57%
CCN1CCN(CCCNc2ncccn2)CC1	3.41%
O=C1NCC(c2ccc(Cl)cc2)Cc2[nH]c(CCN3CCOCC3)nc21 (stereo unspecified)	-5.68%
Cc1cnn(CC2CCCN2CC(=O)Nc2cc(C)no2)c1 (stereo unspecified)	2.27%
Cc1nn(C)c(N(C)C)c1CNC1CCOc2ccccc21 (stereo unspecified)	-9.66%
Cc1cc2c(=O)n3c(nc2s1)CCN(Cc1c[nH]cn1)CC3	-17.6%
